Compound activity (PubChem)
ABHD5-PLIN5 inh: ABHD5-PLIN5 interaction inhibitors, primary screen, cell lysate, split luciferase complementation, luminescence; Perilipin-5 (Homo sapiens) + 1-acylglycerol-3-phosphate O-acyltransferase ABHD5 (Homo …; inhibition, % at 4 µM; Split G. princeps luciferase complementation, 4 h; AID 602281, 2012; 0.78% of 360,000 active;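 active = inhibition above the mean inhibition across every tested compound plus 3 SD, cut at about 22% in these data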;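 note: 0% = DMSO only wells and the 100% control is not disclosed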
B2AR ag: beta2AR agonists driving receptor internalization, primary screen, cell-based, FAP fluorogen, flow cytometry | Beta-2 adrenergic receptor (Homo sapiens), P07550 | Am2.2-beta2AR cells | response, % (concentration not given with the values) | 0.43% of 340,000 active | AID 504454, 2011;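 active = response above a set limit, near 3 SD of response in nonfluorescent compounds, cut at about 42% in these data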
Target sequence (P07550 whole entry, looked up): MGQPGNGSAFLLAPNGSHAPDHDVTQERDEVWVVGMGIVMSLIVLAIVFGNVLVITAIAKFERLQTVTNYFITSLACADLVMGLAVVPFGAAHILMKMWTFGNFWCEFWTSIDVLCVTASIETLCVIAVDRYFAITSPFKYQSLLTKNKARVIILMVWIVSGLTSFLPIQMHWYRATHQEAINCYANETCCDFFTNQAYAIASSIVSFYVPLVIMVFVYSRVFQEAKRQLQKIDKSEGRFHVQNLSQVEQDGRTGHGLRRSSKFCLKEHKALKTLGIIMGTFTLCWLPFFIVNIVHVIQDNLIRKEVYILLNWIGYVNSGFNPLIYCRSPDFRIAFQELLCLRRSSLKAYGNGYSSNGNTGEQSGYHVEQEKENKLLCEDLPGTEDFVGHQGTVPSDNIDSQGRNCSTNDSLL
Rin1 Abl inh: inhibitors of Rin1-Abl protein binding, primary screen, biochemical, TR-FRET; 0.4% of 360,000 active; Tyrosine-protein kinase ABL1 (Homo sapiens) + Ras and Rab interactor 1 (Homo sapiens), …; inhibition, % at 7.35 µM; in the data active = inhibition above about 5%, passing the limit was not always enough
MBD2 inh: inhibitors of MBD2 binding to methylated DNA, primary screen, biochemical, TR-FRET, DNA-binding domain, human; Methyl-CpG-binding domain protein 2 (Homo sapiens), Q9UBB5; MBD2 binding to methylated oligonucleotide; inhibition, % at 4.4 µM; 0.31% of 370,000 active; in the data active = inhibition above about 13%
Arr AP2 block: inhibitors of beta-arrestin/AP2 binding, primary screen, biochemical, GPCR trafficking, flow cytometry; 0.31% of 340,000 active; AID 504490, 2011; FITC-arrestin peptide / GST-AP2 beads; AP2 beta2 appendage carries R879A mutation; inhibition, % at 10 µM;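 active = inhibition above a set limit, near 3 SD of compounds lacking own fluorescence, cut at about 54% in these data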;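 note: plate controls were DMSO wells for no effect and 5 µM unlabelled arrestin peptide for full effect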
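system = GST-tagged AP2 beta2-adaptin appendage (R879A) on 4 µm glutathione beads | reagent = FITC-labelled arrestin peptide probe, 50 nM final | schedule = compound with beads 12 min RT, then probe 1 h RT | signal = HyperCyt-sampled flow cytometry, FL1 channel, ex 488/em 535 nm | read-out = percent response from loss of bead-bound FITC fluorescence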
UHRF1 MBD2 ctr: UHRF1 methylated DNA binding inhibitors, primary screen, counter-screen for MBD2 inhibitor project, biochemical, TR-FRET, human UHRF1, single concentration. UHRF1 binding to methylated oligo. AID 687016, 2013. 0.75% of 370,000 active. inhibition, % at 4.4 µM; in the data active = inhibition above about 21%;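 note: UHRF1 SRA domain binding a hemimethylated CpG hairpin DNA probe; 0% = median of test compound wells and 100% = reference inhibitor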
Beta2AR ag CP1: beta2AR agonists via receptor internalization, confirmation, cell-based, FAP fluorogen, flow cytometry, single point, cherry pick 1 | AID 540358, 2011 | Am2.2-beta2AR cells, FAP surface receptor; stronger effect = lower value | 25% of 1,100 active | shares compounds with B2AR ag | percent response (surface receptor), % at 10 µM;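 active = surface receptor percent response at or below 58%, roughly 3 SD from nonfluorescent compounds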
B2AR FAP counter: flagged in Am2.2 fluorescence counterscreen for beta-2AR agonists. AID 588765. 1,100 tested, under 10 active. calls only at 10 µM. shares compounds with B2AR ag. Am2.2 cells, FAP fluorogen flow cytometry; stronger effect = lower value;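 active = percent response below a set limit in fluorescence channel 1 and below 50% in channel 8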
The depositor's hits bear a star; i = inactive; . = no result given. This is a sample that favours compounds with a hit; in the whole collection about 2.5% have one here.

SMILES	ABHD5-PLIN5 inh	B2AR ag	Rin1 Abl inh	MBD2 inh	Arr AP2 block	UHRF1 MBD2 ctr	Beta2AR ag CP1	B2AR FAP counter
COCCCNC(=O)c1cc(-c2cccnc2)nc2ccc(S(=O)(=O)N3CCCCCC3)cc12	-5	17	3	4	-14	3	94	i
COc1cccc(CNC(=O)C(C)n2ccc3cc(S(=O)(=O)N4CCCCCC4)ccc32)c1 (centres undefined)	6	47*	-2	-6	-5	1	112	i
Cc1ccccc1NC1=CC(=O)CC(C)(C)C1	1	12	2	7	32	6	.	.
Cc1ccc(-c2nc3ccc(Br)cn3c2CC(C)(C)C)cc1	-4	.	0	-3	.	20	.	.
c1nc(NCCN2CCOCC2)c2sc3nc(N4CCOCC4)c4c(c3c2n1)CCC4	3	46*	0	0	9	5	57*	i
CCOC(=O)[C@@]12CCCC3=C1N(CCC3)C(=O)[C@H]2CC(=O)NCC1CCCCC1	.	.	.	5	.	1	.	.
O=C(c1cc2c(ccc3ccccc32)o1)N1CCN(c2ncc(C(F)(F)F)cc2Cl)CC1	1	98*	-2	-5	-7	-1	13*	i
O=C(COc1ccccc1F)N1c2ccccc2CCc2ccccc21	1	63*	2	-1	.	1	15*	i
Cc1cc(S(=O)(=O)N2CCOCC2)ccc1OCC(=O)Nc1ccccc1F	-5	12	-2	-3	1	-1	95	i
COC(=O)C1CN(Cc2cn(CCOC(C)=O)nn2)CCS(=O)(=O)N1Cc1ccc(OC)cc1 (centres undefined)	.	.	.	9	.	14	.	.
O=S(=O)(c1cccc(-c2cn3cccnc3n2)c1)N1CCOCC1	-4	-5	-4	0	2	0	.	.
CCOc1cc(C(=S)N2CCOCC2)ccc1OS(=O)(=O)c1ccccc1[N+](=O)[O-]	3	6	-1	0	20	6	87	i
CCOc1cc(-c2c(C)c(CC)nc(N)c2C#N)ccc1O	-4	69*	0	-3	2	1	103	i
Cn1cnc([N+](=O)[O-])c1Oc1cccc2ccccc12	13	9	-5	-3	-7	0	.	.
Cc1cc(NC(=O)C(C)SCC(=O)N(C)CC(=O)Nc2ccccc2C(F)(F)F)no1 (centres undefined)	3	-8	2	-2	10	1	.	.
O=C(Nc1ccc2oc(-c3ccccc3F)nc2c1)c1ccc2c(c1)OCCO2	-6	23	-1	7	6	5	88	i
Cc1cc(C)n2c(Br)c(CSc3nc4ccccc4s3)nc2n1	-10	47*	-2	-5	-2	-3	79	i
C=CCn1c(SCc2ccccc2Cl)nnc1-c1sc2nc(C)cc(C)c2c1N	-4	110*	4	5	5	3	17*	i
CN(C)CCCNc1oc(/C=C/c2cccs2)nc1S(=O)(=O)c1ccccc1	-17	20	-4	-4	27	-3	.	.
Cc1ccc(OCc2nnc(SCc3nc4ccccc4[nH]3)n2Cc2ccco2)cc1	1	104*	-1	1	-8	-2	20*	i
COc1cc(NC(=O)c2ccc(N)nc2)cc(C(=O)Nc2cccc(C(F)(F)F)c2)c1	-3	43*	-1	3	7	-1	67	i
CC(=O)c1cc(-c2ccccc2-c2ccccc2)c(=O)n2c1CCC2	.	.	.	1	.	0	.	.
CC(=O)c1ccc(OCc2cc(C(=O)N(C)CCOc3ccc(C)cc3)no2)cc1	0	86*	3	0	6	2	20*	i
CC(C)Nc1ccc(Nc2ccnc3cc4ccccc4cc23)cc1	10	80*	-17	5	25	10	113	i
Cc1ccc(Cn2nc(C)c(NC(=O)CSc3nc4c(c(C(F)(F)F)n3)CCc3ccccc3-4)c2C)cc1	-1	46*	-2	1	-8	4	73	i
SMILES	ABHD5-PLIN5 inh	B2AR ag	Rin1 Abl inh	MBD2 inh	Arr AP2 block	UHRF1 MBD2 ctr	Beta2AR ag CP1	B2AR FAP counter
N#CCC[C@H]1CC[C@]2(CCCN(C(=O)c3ccno3)C2)O1	.	.	.	8	.	2	.	.
COc1ccc(Br)cc1C(=O)Nc1ccc(N2CCCC2)cc1	-5	2	1	3	-3	-1	.	.
Cc1cccc(OCc2nnc(-c3ccc(F)cc3)o2)c1	-11	7	3	4	-5	0	97	i
CC(C)(C)c1ccc(-c2nnc(SCC(=O)Nc3ccc(Oc4ccccc4)cc3)n2Cc2ccco2)cc1	.	.	.	-1	.	0	.	.
CCC(NC(=O)c1cc(COc2cncc(Cl)c2)on1)c1ccc(C)cc1 (centres undefined)	3	-1	1	-1	-15	4	88	i
CCc1cccc(OCCCCNCCCOC)c1	-5	5	1	-3	25	-2	.	.
CCOC(=O)CC[C@@]1(C(=O)OCC)C[C@@H](CC(=O)N2CCN(C(=O)c3ccco3)CC2)C(=O)N2CCCC=C21	.	.	.	-4	.	-2	.	.
C[C@H](O)[C@@H]1CN2CCc3ccc(N4CCOCC4)cc3[C@@H]2C[C@@H]1N(C)C(=S)NCCc1ccccc1	.	.	.	1	.	-1	.	.
C[C@@H]1CCN(C2CC2)S(=O)(=O)c2ccc(N3CC[C@@H](N(C)C)C3)cc2O1	.	.	.	-6	.	-2	.	.
COc1ccc(C(=O)N[C@@H]2CC[C@@]34CCCN3C(=O)CCC[C@H]4[C@H]2C)cc1	.	.	.	5	.	1	.	.
CC(=O)c1cccc(NC(=O)c2cccc(N3C(=O)c4ccccc4C3=O)c2)c1	5	7	0	-4	6	-1	100	i
COc1ccc(NC(=O)CSc2nnc3ccc(-c4cccnc4)nn23)cc1OC	3	-6	-1	-1	-11	-2	.	.
CC(=O)Nc1ccc(S(=O)(=O)N(Cc2ccco2)Cc2cc3ccccc3[nH]c2=O)cc1	11	106*	2	6	21	1	23*	i
